Source: paper PMC7703486 (Angewandte Chemie (International ed. in English), 2020)
Read-outs that look alike come from different tables or passages of the source. Blank lines part the entries; values can stand above or below the compound they belong to.

Key:
CDK1/cyclin B = CDK1/cyclin B (Homo sapiens, UniProt P06493); test: Biochemical assay CDK1/cyclin B
CDK4/cyclin D1 = CDK4/cyclin D1 (Homo sapiens, UniProt P11802); test: Biochemical assay CDK4/cyclin D1
CDK2/cyclin A = CDK2/cyclin A (Homo sapiens, UniProt P24941); test: Biochemical assay CDK2/cyclin A
CDK6/cyclin D1 = CDK6/cyclin D1 (Homo sapiens, UniProt Q00534); test: Biochemical assay CDK6/cyclin D1
CDK5/p25 = CDK5/p25 (Homo sapiens, UniProt Q00535); test: Biochemical assay CDK5/p25
CDK1 [1] = molecular target: T1, CDK1 (Homo sapiens, UniProt P06493); test: Immunoblot degradation in Jurkat cells, CDK1; format: cell-based; details: 6 hours
CDK6 [2] = molecular target: T2, CDK6 (Homo sapiens, UniProt Q00534); test: Immunoblot degradation in OVCAR8 cells, CDK6; format: cell-based; details: OVCAR8 cells (Figure S2)
CDK2 [3] = molecular target: T3, CDK2 (Homo sapiens, UniProt P24941); test: Immunoblot degradation in Jurkat cells, CDK2; format: cell-based; details: 6 hours
Summary of the method: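 Jurkat cells exposed 6 h to test compound, at 1 μM in the initial degrader screen and otherwise at the indicated concentrations, then CDK2 read by immunoblot. Cereblon dependence was checked with an analogue carrying a methylated glutarimide that cannot engage cereblon, under the same 6 h conditions.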

CDK7 = CDK7 (Homo sapiens, UniProt P50613); test: Immunoblot degradation in Jurkat cells, CDK7; format: cell-based; details: 6 hours
CDK5 [4] = molecular target: T4, CDK5 (Homo sapiens, UniProt Q00535); test: Immunoblot degradation in Jurkat cells, CDK5; format: cell-based; details: 6 hours
CDK4 [5] = molecular target: T5, CDK4 (Homo sapiens, UniProt P11802); test: Immunoblot degradation in OVCAR8 cells, CDK4; format: cell-based; details: OVCAR8 cells (Figure S2)
CDK6 [6] = molecular target: T2, CDK6; test: Immunoblot degradation in Jurkat cells, CDK6; format: cell-based; details: 6 hours
CDK9 = CDK9 (Homo sapiens, UniProt P50750); test: Immunoblot degradation in Jurkat cells, CDK9; format: cell-based; details: 6 hours
CDK4 [7] = molecular target: T5, CDK4; test: Immunoblot degradation in Jurkat cells, CDK4; format: cell-based; details: 6 hours
CDK9/cyclin T1 = CDK9/cyclin T1 (Homo sapiens, UniProt P50750); test: Biochemical assay CDK9/cyclin T1
CDK7/cyclin H = CDK7/cyclin H (Homo sapiens, UniProt P50613); test: Biochemical assay CDK7/cyclin H
CDK5 [8] = molecular target: T4, CDK5; test: Immunoblot degradation in OVCAR8 cells, CDK5; format: cell-based; details: 6 hours
STK33 = STK33 (Homo sapiens, UniProt Q9BYT3); test: Pulse-chase SILAC MS proteomics in OVCAR8 cells, STK33; format: cell-based; details: OVCAR8, 250 nM, 6 hours
OVCAR8 cells = test: Growth rate inhibition in OVCAR8 cells; format: cell-based
JNK2 (MAPK9) = JNK2 (MAPK9) (Homo sapiens, UniProt P45984); test: Pulse-chase SILAC MS proteomics in OVCAR8 cells, JNK2; format: cell-based; details: OVCAR8, 250 nM, 6 hours
CDK2 [9] = molecular target: T3, CDK2; test: Immunoblot degradation in OVCAR8 cells, CDK2; format: cell-based; details: 6 hours
Aurora A [10] = molecular target: T6, Aurora A (Homo sapiens, UniProt O14965); test: Degradation in OVCAR8 cells, Aurora A; format: cell-based; details: OVCAR8, same conditions (Figure S3)
T6 sequence (O14965 1-403): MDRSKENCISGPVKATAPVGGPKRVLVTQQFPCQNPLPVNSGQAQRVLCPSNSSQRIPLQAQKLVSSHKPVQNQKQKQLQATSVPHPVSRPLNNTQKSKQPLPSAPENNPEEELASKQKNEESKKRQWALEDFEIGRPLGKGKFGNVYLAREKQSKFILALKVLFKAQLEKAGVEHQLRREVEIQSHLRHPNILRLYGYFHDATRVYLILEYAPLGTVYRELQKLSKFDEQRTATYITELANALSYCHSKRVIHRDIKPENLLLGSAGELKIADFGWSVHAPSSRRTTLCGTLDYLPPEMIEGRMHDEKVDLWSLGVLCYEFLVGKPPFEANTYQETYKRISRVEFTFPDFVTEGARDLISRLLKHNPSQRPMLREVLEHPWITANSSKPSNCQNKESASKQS

CDK1 [11] = molecular target: T1, CDK1; test: Immunoblot degradation in OVCAR8 cells, CDK1; format: cell-based; details: 6 hours
CDK2 [12] = molecular target: T3, CDK2; test: KINOMEscan, CDK2; format: binding; details: 1 μM; only CDK with potent inhibition; CDK1 not in panel
CRBN = CRBN (Homo sapiens, UniProt Q96SW2); test: Cellular CRBN engagement assay; format: cell-based
RSK1 (RPS6KA1) = RSK1 (RPS6KA1) (Homo sapiens, UniProt Q15418); test: Pulse-chase SILAC MS proteomics in OVCAR8 cells, RSK1; format: cell-based; details: OVCAR8, 250 nM, 6 hours
more than 400 kinases = test: KINOMEscan panel profiling; format: binding; details: 1 μM
CDK2 [13] = molecular target: T3, CDK2; test: Pulse-chase SILAC MS proteomics in OVCAR8 cells, CDK2; format: cell-based; details: OVCAR8, 250 nM, 6 hours
Aurora A [14] = molecular target: T6, Aurora A; test: Biochemical activity assay Aurora A
CDK5 [15] = molecular target: T4, CDK5; test: Pulse-chase SILAC MS proteomics in OVCAR8 cells, CDK5; format: cell-based; details: OVCAR8, 250 nM, 6 hours
Aurora A [16] = molecular target: T6, Aurora A; test: Pulse-chase SILAC MS proteomics in OVCAR8 cells, Aurora A; format: cell-based; details: OVCAR8, 250 nM, 6 hours
CDK2 [17] = molecular target: T3, CDK2; test: Immunoblot degradation in CRBN-null Jurkat cells, CDK2; format: cell-based; details: 6 hours
Summary of the method: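 Used to test whether degradation requires cereblon: CRBN-null Jurkat cells treated 6 h with test compound, then CDK2 levels read by immunoblot.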

[18] = read-out: CDK1 IC50, Table 2, w/cyclin B, duplicate
[19] = read-out: CDK4 IC50, Table 2, w/cyclin D1, duplicate
[20] = read-out: CDK2 IC50, Table 2, w/cyclin A, duplicate
[21] = read-out: CDK6 IC50, Table 2, w/cyclin D1, duplicate
[22] = read-out: CDK5 IC50, Table 2, w/p25, duplicate
[23] = read-out: CDK1/cyclin B IC50, Table 1, degraders, tested in duplicate
[24] = read-out: CDK2/cyclin A IC50, Table 1, degraders, tested in duplicate

CDK4/cyclin D1, sequence (P11802 whole entry): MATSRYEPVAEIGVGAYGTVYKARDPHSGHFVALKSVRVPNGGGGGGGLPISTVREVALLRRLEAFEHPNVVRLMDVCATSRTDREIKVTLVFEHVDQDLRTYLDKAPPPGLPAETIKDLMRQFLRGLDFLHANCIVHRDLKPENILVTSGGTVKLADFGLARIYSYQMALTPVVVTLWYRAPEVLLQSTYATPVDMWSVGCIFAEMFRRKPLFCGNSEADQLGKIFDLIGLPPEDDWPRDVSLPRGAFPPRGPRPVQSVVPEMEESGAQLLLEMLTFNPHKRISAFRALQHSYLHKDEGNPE
CDK4/cyclin D1, sequence (P24385 whole entry partner): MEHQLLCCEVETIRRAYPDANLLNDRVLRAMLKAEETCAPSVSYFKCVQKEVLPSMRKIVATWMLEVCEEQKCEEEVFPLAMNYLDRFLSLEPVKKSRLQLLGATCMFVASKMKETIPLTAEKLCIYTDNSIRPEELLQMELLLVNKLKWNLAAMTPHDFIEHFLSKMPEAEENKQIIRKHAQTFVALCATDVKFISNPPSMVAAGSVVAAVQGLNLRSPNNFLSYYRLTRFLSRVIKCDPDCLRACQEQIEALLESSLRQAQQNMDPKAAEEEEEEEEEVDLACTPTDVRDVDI
T5 sequence (P11802 whole entry): as the sequence (P11802 whole entry) above
CDK7/cyclin H, sequence (P50613 whole entry): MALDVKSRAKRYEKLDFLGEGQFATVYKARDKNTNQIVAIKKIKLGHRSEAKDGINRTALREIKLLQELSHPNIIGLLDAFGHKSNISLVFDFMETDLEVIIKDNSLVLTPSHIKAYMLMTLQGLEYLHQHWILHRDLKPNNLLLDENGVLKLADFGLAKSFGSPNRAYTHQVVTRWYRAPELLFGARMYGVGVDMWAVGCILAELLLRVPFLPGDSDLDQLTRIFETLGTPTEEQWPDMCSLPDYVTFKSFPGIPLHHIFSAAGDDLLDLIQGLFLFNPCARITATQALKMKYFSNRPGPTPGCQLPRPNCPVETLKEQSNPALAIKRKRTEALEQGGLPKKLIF
CDK7/cyclin H, sequence (P51946 whole entry partner): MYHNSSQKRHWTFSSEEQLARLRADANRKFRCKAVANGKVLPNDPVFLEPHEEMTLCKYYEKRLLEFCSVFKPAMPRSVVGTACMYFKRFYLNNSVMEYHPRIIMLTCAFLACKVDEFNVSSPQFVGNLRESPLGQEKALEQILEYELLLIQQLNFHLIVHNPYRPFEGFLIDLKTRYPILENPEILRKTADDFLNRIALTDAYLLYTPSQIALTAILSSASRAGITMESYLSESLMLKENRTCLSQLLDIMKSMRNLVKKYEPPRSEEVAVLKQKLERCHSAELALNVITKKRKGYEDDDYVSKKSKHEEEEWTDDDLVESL
CDK9/cyclin T1, sequence (P50750 whole entry): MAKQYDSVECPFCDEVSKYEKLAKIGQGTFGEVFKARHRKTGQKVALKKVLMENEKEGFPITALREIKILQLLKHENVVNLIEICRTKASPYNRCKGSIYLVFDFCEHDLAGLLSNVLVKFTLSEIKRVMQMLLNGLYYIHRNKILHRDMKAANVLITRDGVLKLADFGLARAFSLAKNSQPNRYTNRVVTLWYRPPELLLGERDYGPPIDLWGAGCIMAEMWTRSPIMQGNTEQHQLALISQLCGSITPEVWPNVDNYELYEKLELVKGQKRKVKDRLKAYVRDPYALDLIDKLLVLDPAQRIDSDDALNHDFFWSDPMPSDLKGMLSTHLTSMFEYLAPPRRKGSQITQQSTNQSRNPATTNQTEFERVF
CDK9/cyclin T1, sequence (O60563 whole entry partner): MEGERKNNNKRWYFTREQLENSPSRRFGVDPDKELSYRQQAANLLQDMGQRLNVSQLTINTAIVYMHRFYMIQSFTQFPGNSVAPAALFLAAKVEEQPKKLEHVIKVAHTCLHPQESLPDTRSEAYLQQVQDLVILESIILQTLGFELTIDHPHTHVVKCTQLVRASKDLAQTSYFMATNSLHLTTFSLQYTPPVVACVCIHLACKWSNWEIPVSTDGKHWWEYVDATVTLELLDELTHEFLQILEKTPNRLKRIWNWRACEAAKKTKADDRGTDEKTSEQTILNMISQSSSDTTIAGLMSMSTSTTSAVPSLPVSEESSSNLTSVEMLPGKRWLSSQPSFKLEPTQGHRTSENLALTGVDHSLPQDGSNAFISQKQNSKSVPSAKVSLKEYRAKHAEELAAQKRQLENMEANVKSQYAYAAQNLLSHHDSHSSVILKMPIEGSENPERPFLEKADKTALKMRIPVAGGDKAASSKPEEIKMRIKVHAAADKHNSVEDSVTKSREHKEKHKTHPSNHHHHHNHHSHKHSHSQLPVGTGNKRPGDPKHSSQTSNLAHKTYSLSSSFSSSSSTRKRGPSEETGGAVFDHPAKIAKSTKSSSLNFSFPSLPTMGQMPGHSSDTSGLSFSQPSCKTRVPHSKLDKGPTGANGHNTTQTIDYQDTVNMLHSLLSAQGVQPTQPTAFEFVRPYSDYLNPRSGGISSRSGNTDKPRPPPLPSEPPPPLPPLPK
T1 sequence (P06493 whole entry): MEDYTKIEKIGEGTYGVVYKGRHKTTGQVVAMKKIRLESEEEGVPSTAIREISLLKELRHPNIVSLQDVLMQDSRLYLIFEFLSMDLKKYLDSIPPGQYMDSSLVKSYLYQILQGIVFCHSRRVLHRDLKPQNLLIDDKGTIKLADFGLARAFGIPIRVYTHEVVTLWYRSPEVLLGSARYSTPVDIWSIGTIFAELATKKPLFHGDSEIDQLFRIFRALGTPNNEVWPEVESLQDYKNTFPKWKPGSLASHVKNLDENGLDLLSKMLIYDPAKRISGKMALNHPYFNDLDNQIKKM
CDK1/cyclin B, sequence (P06493 whole entry): as above
CDK1/cyclin B, sequence (P14635 whole entry partner): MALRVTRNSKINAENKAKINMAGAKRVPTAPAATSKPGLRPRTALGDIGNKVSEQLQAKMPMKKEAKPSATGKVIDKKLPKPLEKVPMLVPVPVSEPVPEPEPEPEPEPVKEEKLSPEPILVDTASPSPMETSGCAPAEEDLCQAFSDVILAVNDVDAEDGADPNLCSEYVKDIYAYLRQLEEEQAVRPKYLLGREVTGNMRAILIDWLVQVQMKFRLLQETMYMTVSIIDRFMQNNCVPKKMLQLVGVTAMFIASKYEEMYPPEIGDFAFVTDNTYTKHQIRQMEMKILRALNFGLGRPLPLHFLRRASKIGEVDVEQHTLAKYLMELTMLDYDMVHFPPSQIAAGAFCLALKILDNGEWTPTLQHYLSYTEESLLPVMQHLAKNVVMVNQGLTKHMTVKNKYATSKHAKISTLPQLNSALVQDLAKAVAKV
CDK6/cyclin D1, sequence (Q00534 whole entry): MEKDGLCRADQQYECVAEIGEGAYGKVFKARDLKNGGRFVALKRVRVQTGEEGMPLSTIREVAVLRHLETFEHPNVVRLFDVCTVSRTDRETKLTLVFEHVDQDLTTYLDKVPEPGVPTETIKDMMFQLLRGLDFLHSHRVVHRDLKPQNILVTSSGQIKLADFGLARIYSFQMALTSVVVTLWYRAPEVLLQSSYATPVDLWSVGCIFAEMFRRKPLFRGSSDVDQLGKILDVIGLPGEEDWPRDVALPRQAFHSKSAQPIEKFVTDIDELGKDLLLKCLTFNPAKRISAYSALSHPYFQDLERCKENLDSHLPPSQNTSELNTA
CDK6/cyclin D1, sequence (P24385 whole entry partner): as the sequence (P24385 whole entry partner) above
T2 sequence (Q00534 whole entry): as the sequence (Q00534 whole entry) above
CDK5/p25, sequence (Q00535 whole entry): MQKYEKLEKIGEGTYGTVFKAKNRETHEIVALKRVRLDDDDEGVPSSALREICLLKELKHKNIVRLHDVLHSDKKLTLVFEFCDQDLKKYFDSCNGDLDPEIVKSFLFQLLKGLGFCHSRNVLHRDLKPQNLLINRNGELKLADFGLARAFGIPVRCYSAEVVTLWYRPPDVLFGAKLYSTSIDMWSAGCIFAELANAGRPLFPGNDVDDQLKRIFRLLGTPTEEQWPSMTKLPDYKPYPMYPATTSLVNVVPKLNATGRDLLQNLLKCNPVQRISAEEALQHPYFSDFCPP
CDK5/p25, sequence (Q15078 99-307 partner limits assumed): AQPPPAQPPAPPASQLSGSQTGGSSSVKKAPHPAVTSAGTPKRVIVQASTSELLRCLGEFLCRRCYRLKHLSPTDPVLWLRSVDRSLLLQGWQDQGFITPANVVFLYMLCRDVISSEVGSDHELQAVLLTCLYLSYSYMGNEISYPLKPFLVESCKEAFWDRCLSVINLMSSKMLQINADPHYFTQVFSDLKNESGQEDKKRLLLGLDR
T4 sequence (Q00535 whole entry): as the sequence (Q00535 whole entry) above
CDK7, sequence (P50613 whole entry): as the sequence (P50613 whole entry) above
CDK9, sequence (P50750 whole entry): as the sequence (P50750 whole entry) above

Compound: NC(=O)c1c(F)cccc1Nc1nc(Nc2ccc(S(N)(=O)=O)cc2)ncc1Br [TMX-3013]
IC50 (CDK1/cyclin B; [18]): 0.9 nM
IC50 (CDK4/cyclin D1; [19]): 24.5 nM
IC50 (CDK2/cyclin A; [20]): < 0.5 nM
IC50 (CDK6/cyclin D1; [21]): 15.6 nM
IC50 (CDK5/p25; [22]): 0.5 nM

IC50 (CDK1/cyclin B; [23]): 9.5 nM
IC50 (CDK2/cyclin A; [24]): 6.4 nM
Compound: NC(=O)c1c(F)cccc1Nc1nc(NC2CCN(S(=O)(=O)CCNC(=O)CCOCCOCCOCCOCCOc3cccc4c3C(=O)N(C3CCC(=O)NC3=O)C4=O)CC2)ncc1Br (stereo not drawn) [TMX-1111]

IC50 (CDK1/cyclin B; [23]): 8.5 nM
CDK1 degradation (CDK1 [1]; 1 μM): no CDK1 degradation was observed
CDK6 degradation (CDK6 [2]): not degraded
IC50 (CDK2/cyclin A; [24]): 28.7 nM
CDK2 degradation (CDK2 [3]; 1 μM): induced CDK2 degradation
CDK7 degradation (CDK7; immunoblot (Figure 2B)): not degraded
CDK5 degradation (CDK5 [4]; immunoblot (Figure 2B)): potently degraded
CDK4 degradation (CDK4 [5]): not degraded
CDK6 degradation (CDK6 [6]; immunoblot (Figure 2B)): potently degraded
CDK9 degradation (CDK9; immunoblot (Figure 2B)): not degraded
CDK4 degradation (CDK4 [7]; immunoblot (Figure 2B)): potently degraded
Compound: NC(=O)c1c(F)cccc1Nc1nc(NC2CCN(S(=O)(=O)CCNC(=O)CCCCCCCCOc3cccc4c3C(=O)N(C3CCC(=O)NC3=O)C4=O)CC2)ncc1Br (stereo not drawn) [TMX-1160]

Compound: Cc1cc(S(N)(=O)=O)ccc1Nc1ncc(Br)c(Nc2cccc(F)c2C(N)=O)n1 [TMX-3010]
IC50 (CDK1/cyclin B; [18]): 1.2 nM
IC50 (CDK4/cyclin D1; [19]): 135 nM
discrimination for inhibiting CDK1, CDK2, and CDK5 over CDK4 and CDK6 (CDK2/cyclin A; benchmarked to CDK2 IC50 value): hundred-fold
IC50 (CDK2/cyclin A; [20]): 0.7 nM
IC50 (CDK6/cyclin D1; [21]): 84.1 nM
IC50 (CDK5/p25; [22]): 0.9 nM

IC50 (CDK1/cyclin B; [23]): 15.5 nM
IC50 (CDK2/cyclin A; [24]): 7.3 nM
Compound: NC(=O)c1c(F)cccc1Nc1nc(NC2CCN(S(=O)(=O)CCNC(=O)CCOCCOCCOCCOCCOCCOCCOCCOCCOc3cccc4c3C(=O)N(C3CCC(=O)NC3=O)C4=O)CC2)ncc1Br (stereo not drawn) [TMX-1146]

enzymatic IC50 CDK1 (CDK1/cyclin B; Figure 1): low nanomolar
enzymatic IC50 CDK9 (CDK9/cyclin T1; Figure 1): low nanomolar
enzymatic IC50 CDK4 (CDK4/cyclin D1; Figure 1): low nanomolar
enzymatic IC50 CDK2 (CDK2/cyclin A; Figure 1): low nanomolar
enzymatic IC50 CDK7 (CDK7/cyclin H; Figure 1): low nanomolar
enzymatic IC50 CDK6 (CDK6/cyclin D1; Figure 1): low nanomolar
Compound: CS(=O)(=O)N1CCC(Nc2ncc(Br)c(Nc3cccc(F)c3C(N)=O)n2)CC1 [TMX-2039]

IC50 (CDK1/cyclin B; [23]): 11.6 nM
IC50 (CDK2/cyclin A; [24]): 4.9 nM
Compound: NC(=O)c1c(F)cccc1Nc1nc(NC2CCN(S(=O)(=O)CCNC(=O)CCOCCOCCOc3cccc4c3C(=O)N(C3CCC(=O)NC3=O)C4=O)CC2)ncc1Br (stereo not drawn) [TMX-1128]

IC50 (CDK1/cyclin B; read-out: CDK1/cyclin B IC50, Table 3, duplicate): 8.7 nM
IC50 (CDK9/cyclin T1; read-out: CDK9/cyclin T1 IC50, Table 3, duplicate): 25.7 nM
IC50 (CDK4/cyclin D1; read-out: CDK4/cyclin D1 IC50, Table 3, duplicate): 901 nM
IC50 (CDK2/cyclin A; read-out: CDK2/cyclin A IC50, Table 3, duplicate): 10.9 nM
IC50 (CDK7/cyclin H; read-out: CDK7/cyclin H IC50, Table 3, duplicate): 286 nM
IC50 (CDK6/cyclin D1; read-out: CDK6/cyclin D1 IC50, Table 3, duplicate): 465 nM
IC50 (CDK5/p25; read-out: CDK5/p25 IC50, Table 3, duplicate): 7 nM
Compound: NC(=O)c1c(F)cccc1Nc1nc(Nc2ccc(S(=O)(=O)NCCOCCOCCOCCOCCNc3cccc4c3C(=O)N(C3CCC(=O)NC3=O)C4=O)cc2)ncc1Br (stereo not drawn) [TMX-2138]

IC50 (CDK1/cyclin B; [23]): 8.5 nM
CDK1 degradation (CDK1 [1]; 1 μM): no CDK1 degradation was observed
IC50 (CDK2/cyclin A; [24]): 17.1 nM
CDK2 degradation (CDK2 [3]; 1 μM): induced CDK2 degradation
Compound: NC(=O)c1c(F)cccc1Nc1nc(NC2CCN(S(=O)(=O)CCNC(=O)CCCCCCCOc3cccc4c3C(=O)N(C3CCC(=O)NC3=O)C4=O)CC2)ncc1Br (stereo not drawn) [TMX-1162]

IC50 (CDK1/cyclin B; [23]): 31 nM
IC50 (CDK2/cyclin A; [24]): 20.5 nM
Compound: NC(=O)c1c(F)cccc1Nc1nc(NC2CCN(S(=O)(=O)CCNC(=O)CCCCCOc3cccc4c3C(=O)N(C3CCC(=O)NC3=O)C4=O)CC2)ncc1Br (stereo not drawn) [TMX-1169]

CDK5 degradation (CDK5 [8]): degraded in a dose dependent manner
IC50 (CDK1/cyclin B): 20.3 nM
CDK1 degradation (CDK1 [1]; 250 nM): not affected
IC50 (CDK9/cyclin T1): 2640 nM
degree of degradation of STK33 (proteomics) (STK33): relatively weak
degree of degradation of JNK2 (MAPK9) (proteomics) (JNK2 (MAPK9)): relatively weak
IC50 (CDK4/cyclin D1): 7390 nM
CDK2 degradation (CDK2 [9]): degraded in a dose dependent manner
IC50 (CDK2/cyclin A): 6.5 nM
CDK2 degradation (CDK2 [3]; 250 nM): induced CDK2 degradation
concentration needed to achieve observable Aurora A degradation (Aurora A [10]): 5 µM
CDK7 degradation (CDK7; 250 nM, immunoblot): not affected
CDK5 degradation (CDK5 [4]; immunoblot (Figure 3A)): retained the ability to degrade CDK5
IC50 (CDK7/cyclin H): 2620 nM
CDK1 degradation (CDK1 [11]): remained intact
IC50 (CDK6/cyclin D1): 2220 nM
CDK6 degradation (CDK6 [6]; 250 nM, immunoblot): not affected
CDK9 degradation (CDK9; 250 nM, immunoblot): not affected
IC50 (CDK5/p25): 6.8 nM
CDK2 inhibition in KINOMEscan (CDK2 [12]): potent inhibition
IC50 (CRBN): 46.9 nM
degree of degradation of RSK1 (RPS6KA1) (proteomics) (RSK1 (RPS6KA1)): relatively weak
CDK4 degradation (CDK4 [7]; 250 nM, immunoblot): not affected
CDK2 degradation (proteomics) (CDK2 [13]): effectively degraded
IC50 (Aurora A [14]): 205 nM
CDK5 degradation (proteomics) (CDK5 [15]): effectively degraded
Aurora A degradation (proteomics) (Aurora A [16]): effectively degraded
CDK2 degradation (CDK2 [17]): no CDK2 degradation was detected
Compound: Cc1cc(S(=O)(=O)NCCOCCOCCOCCOCCNc2cccc3c2C(=O)N(C2CCC(=O)NC2=O)C3=O)ccc1Nc1ncc(Br)c(Nc2cccc(F)c2C(N)=O)n1 (stereo not drawn) [TMX-2172]
growth rate inhibitory effect (OVCAR8 cells): strong growth rate inhibitory effects
growth rate inhibitory potency relative to non-degrading control ZXH-7035 (OVCAR8 cells; 72 hours): approximately 8.5 fold
number of kinases with >99% inhibition compared to DMSO (more than 400 kinases): 14
